Experiment [1] can be described thus: Resistance factor by IC50(K1)/IC50(HB3). The class given is functional. The method in brief: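 P. falciparum K1 (uncloned, CQ-resistant) and HB3 (sensitive), both from Thailand, were cultured in human erythrocytes in RPMI 1640/HEPES/NaHCO3 with 10% human serum under 3% O2/4% CO2. Assays ran 48 h at 2% parasitemia and 0.5% hematocrit, in triplicate, from DMSO stocks diluted in medium. [3H]hypoxanthine was added at 24 h. IC50 came from probit of the log dose-response curve. The factor is K1 IC50 divided by HB3 IC50.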

In experiment [2] the test system is Plasmodium falciparum. The experiment in a line: In vitro inhibitory activity against chloroquine-sensitive Plasmodium falciparum HB3. The class given is functional, organism-based. The method in brief:
(§1)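 Parasites kept in continuous culture in human erythrocytes in RPMI 1640 with 25 mM HEPES, 32 mM NaHCO3 and 10% human serum, gassed 3% O2/4% CO2/93% N2. 48-h assay at 2% parasitemia, 0.5% hematocrit, triplicate. Drugs from DMSO stocks diluted in medium. [3H]hypoxanthine added at 24 h, harvested at 48 h and counted. IC50 by probit interpolation of log dose–response.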

Experiment [3] has as its system Plasmodium falciparum. The experiment in a line: In vitro inhibitory activity against chloroquine-resistant Plasmodium falciparum K1. Format: functional, organism-based. The method in brief:
as §1

Experiment [4] relates to Plasmodium berghei (NS strain). The experiment can be described thus: In vivo inhibition of Plasmodium berghei infected male Swiss albino mice (Mus musculus) by oral dose.
In experiment [5] the test system is Plasmodium berghei (NS strain). The experiment can be described thus: In vivo inhibition of Plasmodium berghei infected male Swiss albino mice (Mus musculus) by intraperitoneal dose. To be noted: ip.

SMILES strings stand for the structures.

As a reminder, the IC50 is the concentration that gives 50% inhibition. Read a high IC50 as weaker potency in that assay. On to `CC(C)(C)NCc1cc(Nc2ccnc3cc(Cl)ccc23)cc(C2CCCCC2)c1O`, for which the Resistance factor in experiment [1] turned out to be 2.13. The values for the IC50 in the experiment on Plasmodium falciparum [2] and in the experiment with Plasmodium falciparum [3] were 6.8 nM and 14.5 nM, respectively.
The compound `CCc1cc(Nc2ccnc3cc(Cl)ccc23)cc(CNC(C)(C)C)c1O` returned a Resistance factor in experiment [1] of 2.65. The results for the IC50 in the experiment with Plasmodium falciparum [2] and with Plasmodium falciparum [3] were 2.97 nM and 7.9 nM, respectively.
Usually ED50 stands for the dose that gives a 50% effect, or the effect in half of the subjects. In the case of `CCN(CC)Cc1cc(Nc2ccnc3cc(Cl)ccc23)ccc1O.Cl`, the Resistance factor in experiment [1] came to 5.35. For the same compound, the IC50 with Plasmodium falciparum [2] was found to be 2.47 nM; in the experiment on Plasmodium falciparum [3], 13.2 nM. The figures for the ED50 in experiment [4] and in experiment [5] were 1.92 mg/kg and 3.3 mg/kg, respectively.
For `CCN(CC)CCCC(C)Nc1ccnc2cc(Cl)ccc12` (centres undefined), the Resistance factor in experiment [1] amounted to 9.57.
The compound `Cc1cc(Nc2ccnc3cc(Cl)ccc23)cc(CNC(C)(C)C)c1O` displayed a Resistance factor in experiment [1] of 3.76. Moreover, the IC50 with Plasmodium falciparum [2] was found to be 2.99 nM; in the experiment with Plasmodium falciparum [3], 11.2 nM.
As to `CCCc1cc(Nc2ccnc3cc(Cl)ccc23)cc(CNC(C)(C)C)c1O`, in experiment [1], the Resistance factor was determined as 1.86. The IC50 with Plasmodium falciparum [2] stood at 0.98 nM; in the experiment with Plasmodium falciparum [3], 1.83 nM. Further, the 50% effective dose (ED50) turned out to be 0.56 mg/kg in experiment [4] and 0.8 mg/kg in experiment [5].
In experiment [1], `CC(C)(C)NCc1cc(Nc2ccnc3cc(Cl)ccc23)ccc1O` [N-TERT-BUTYL-AMODIAQUINE] registered a Resistance factor of 2.33. The IC50 in the experiment with Plasmodium falciparum [2] came to 1.47 nM; with Plasmodium falciparum [3], 3.43 nM.
Regarding `CC(C)c1cc(Nc2ccnc3cc(Cl)ccc23)cc(CNC(C)(C)C)c1O`, the Resistance factor in experiment [1] was determined as 1.5. The figures for the IC50 in the experiment with Plasmodium falciparum [2] and in the experiment on Plasmodium falciparum [3] were 1.24 nM and 1.87 nM, respectively. For the same compound, the median effective dose (ED50) stood at 0.38 mg/kg in experiment [4] and 0.78 mg/kg in experiment [5].
With `CC(C)(C)NCc1cc(Nc2ccnc3cc(Cl)ccc23)cc(C(C)(C)C)c1O`, the Resistance factor in experiment [1] amounted to 2.54. In addition, the half-maximal inhibitory concentration (IC50) with Plasmodium falciparum [2] turned out to be 8.35 nM; in the experiment on Plasmodium falciparum [3], 21.2 nM.
Turning to `CCC(C)c1cc(Nc2ccnc3cc(Cl)ccc23)cc(CNC(C)(C)C)c1O` (centres undefined), the Resistance factor in experiment [1] was determined as 2.92. Also, the results for the IC50 in the experiment on Plasmodium falciparum [2] and in the experiment with Plasmodium falciparum [3] were 1.97 nM and 5.77 nM, respectively.

These data come from ChEMBL document CHEMBL1132310, “New 4-aminoquinoline Mannich base antimalarials. 1. Effect of an alkyl substituent in the 5'-position of the 4'-hydroxyanilino side chain” (J Med Chem, 1999).
